In ChEMBL document CHEMBL1138529, “Efficacy, pharmacokinetics, and metabolism of tetrahydroquinoline inhibitors of Plasmodium falciparum protein farnesyltransferase” (Antimicrob Agents Chemother, 2007):

What was measured:
[1] = Drug metabolism in bile duct cannulated Sprague-Dawley rat assessed as radioactive drug recovery in bile at 35 mg/kg, po after 18 hrs; format: ADME, organism-based; set-up: dose 35 mg/kg, route oral; settings: in vivo
In short: (§1)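 Male bile-duct- and jugular-cannulated Sprague-Dawley rats (~350 g, three per compound) given 35 mg/kg 14C-labelled compound orally (80 μCi/kg) in 3% EtOH-7% Tween 80-90% saline. Urine, feces and bile collected for 18 h, cages washed with methanol-water, animals autopsied; radioactivity per matrix by liquid scintillation counting as mean % of dose.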

[2] = Drug metabolism in bile duct cannulated Sprague-Dawley rat assessed as radioactive drug recovery in urine at 35 mg/kg, po after 18 hrs; format: ADME, organism-based; set-up: dose 35 mg/kg, route oral; settings: in vivo; in short: as §1
[3] = Drug metabolism in bile duct cannulated Sprague-Dawley rat assessed as radioactive drug recovery in feces at 35 mg/kg, po after 18 hrs; format: ADME, organism-based; set-up: dose 35 mg/kg, route oral; settings: in vivo; in short: as §1
[4] = Drug metabolism in bile duct cannulated Sprague-Dawley rat assessed as radioactive drug recovery in gastrointestinal tract at 35 mg/kg, po after 18 hrs; format: ADME, organism-based; set-up: dose 35 mg/kg, route oral; settings: in vivo; in short: as §1
Rattus norvegicus [5] = assay: Drug metabolism in bile duct cannulated Sprague-Dawley rat assessed as radioactive drug recovery at 35 mg/kg, po after 18 hrs; format: ADME, organism-based; set-up: dose 35 mg/kg, route oral; settings: in vivo; in short: as §1
Rattus norvegicus [6] = assay: Toxicity in bile duct cannulated Sprague-Dawley rat assessed as incidence of adverse events at 35 mg/kg, po after 18 hrs; format: organism-based; set-up: dose 35 mg/kg, route oral; settings: in vivo
In short: (§2)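 Male Sprague-Dawley rats, about 350 g, with jugular and bile-duct cannulae, allowed 1 week recovery; three per compound. Oral gavage 35 mg/kg in 3% EtOH-7% Tween 80-90% saline with 80 μCi/kg 14C tracer. Monitored 18 h. Plasma and blood-cell radioactivity measured by liquid scintillation counting and given as μg base equivalents/g.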

Rattus norvegicus [7] = assay: Plasma concentration in bile duct cannulated Sprague-Dawley rat at 35 mg/kg, po after 0.5 hrs; format: ADME, organism-based; set-up: dose 35 mg/kg, route oral; settings: in vivo; in short: as §2
Rattus norvegicus [8] = assay: Plasma concentration in bile duct cannulated Sprague-Dawley rat at 35 mg/kg, po after 1 hr; format: ADME, organism-based; set-up: dose 35 mg/kg, route oral; settings: in vivo; in short: as §2
Rattus norvegicus [9] = assay: Plasma concentration in bile duct cannulated Sprague-Dawley rat at 35 mg/kg, po after 2 hrs; format: ADME, organism-based; set-up: dose 35 mg/kg, route oral; settings: in vivo; in short: as §2
Rattus norvegicus [10] = assay: Plasma concentration in bile duct cannulated Sprague-Dawley rat at 35 mg/kg, po after 3 hrs; format: ADME, organism-based; set-up: dose 35 mg/kg, route oral; settings: in vivo; in short: as §2
Blood [11] = assay: Drug level in bile duct cannulated Sprague-Dawley rat blood at 35 mg/kg, po after 0.5 hrs; format: ADME, organism-based; set-up: dose 35 mg/kg, route oral; settings: in vivo
In short: (§3)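 Male Sprague-Dawley rats (~350 g), jugular vein and bile duct cannulated, 1 week recovery; three per compound dosed by oral gavage with 35 mg/kg in 3% EtOH-7% Tween 80-90% normal saline plus 80 μCi/kg 14C tracer. Plasma and blood cells sampled over 18 h; radioactivity by liquid scintillation, reported as mean μg base equivalents/g.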

Blood [12] = assay: Drug level in bile duct cannulated Sprague-Dawley rat blood at 35 mg/kg, po after 1 hr; format: ADME, organism-based; set-up: dose 35 mg/kg, route oral; settings: in vivo; in short: as §3
Blood [13] = assay: Drug level in bile duct cannulated Sprague-Dawley rat blood at 35 mg/kg, po after 2 hrs; format: ADME, organism-based; set-up: dose 35 mg/kg, route oral; settings: in vivo; in short: as §3
Blood [14] = assay: Drug level in bile duct cannulated Sprague-Dawley rat blood at 35 mg/kg, po after 3 hrs; format: ADME, organism-based; set-up: dose 35 mg/kg, route oral; settings: in vivo; in short: as §3
Blood [15] = assay: Drug level in bile duct cannulated Sprague-Dawley rat blood at 35 mg/kg, po after 4 hrs; format: ADME, organism-based; set-up: dose 35 mg/kg, route oral; settings: in vivo; in short: as §3
Blood [16] = assay: Drug level in bile duct cannulated Sprague-Dawley rat blood at 35 mg/kg, po after 6 hrs; format: ADME, organism-based; set-up: dose 35 mg/kg, route oral; settings: in vivo; in short: as §3
Blood [17] = assay: Drug level in bile duct cannulated Sprague-Dawley rat blood at 35 mg/kg, po after 18 hrs; format: ADME, organism-based; set-up: dose 35 mg/kg, route oral; settings: in vivo; in short: as §3
Rattus norvegicus [18] = assay: Plasma concentration in bile duct cannulated Sprague-Dawley rat at 35 mg/kg, po after 18 hrs; settings: in vivo
[19] = Permeability from apical to basolateral side in human Caco-2 cells; format: ADME, cell-based; settings: read-out: permeability
[20] = AUC in BALB/c mouse at 50 mg/kg, po; format: ADME, organism-based; set-up: dose 50 mg/kg, route oral; settings: plasma
In short: (§4)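 Three female BALB/c mice (lines for mice, 8–10 weeks) or three female Sprague-Dawley rats (10–12 weeks) per group; 50 mg/kg oral gavage in 3% EtOH-7% Tween 80-90% normal saline. Plasma sampled at set times (tail bleed in mice, saphenous vein in rats), extracted with acetonitrile plus internal standard, quantified by LC/MS; AUC as mean of three animals.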

[21] = Elimination half life in BALB/c mouse at 50 mg/kg, po; format: ADME, organism-based; set-up: dose 50 mg/kg, route oral; settings: in vivo, read-out: beta t1/2
In short: (§5)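 50 mg/kg by oral gavage in 3% EtOH-7% Tween 80-90% normal saline to groups of three females (BALB/c mice, 8–10 weeks, tail bleed; Sprague-Dawley rats, 10–12 weeks, saphenous vein). Plasma extracted with acetonitrile/internal standard, LC/MS; means of three animals. Oral elimination half-life depends on absorption rate as well as elimination.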

[22] = Metabolic stability in rat liver microsomes; format: ADME, Microsome
In short: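 Pooled female liver microsomes at 0.5 mg/ml in 0.1 M potassium phosphate pH 7.4, 3 mM MgCl2, 1 mM EDTA, with NADPH regenerating system (1 mM NADP+, 5 mM glucose-6-phosphate, 1 U/ml G6PDH). Preincubated 10 min at 37°C, then compound added to 1 μM final. Time points quenched with 3 volumes acetonitrile plus internal standard; parent quantified by LC/MS; half-life reported.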

[23] = AUC in Sprague-Dawley rat at 50 mg/kg, po; format: ADME, organism-based; set-up: dose 50 mg/kg, route oral; settings: plasma; in short: as §4
[24] = Cmax in Sprague-Dawley rat at 50 mg/kg, po; format: ADME, organism-based; set-up: dose 50 mg/kg, route oral; settings: in vivo; in short: as §5
[25] = Elimination half life in Sprague-Dawley rat at 50 mg/kg, po; format: ADME, organism-based; set-up: dose 50 mg/kg, route oral; settings: in vivo, read-out: beta t1/2; in short: as §5
[26] = Inhibition of Plasmodium falciparum protein farnesyltransferase by SPA method
Plasmodium falciparum [27] = assay: Antiplasmodial activity against chloroquine-sensitive Plasmodium falciparum 3D7 by [3H]hypoxanthine uptake; format: functional; settings: read-out: ED50 (the source's name)
In short: (§6)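 Asynchronous cultures at 0.5% parasitemia and 0.5% hematocrit in RPMI 1640 with 20% heat-inactivated human A+ plasma, exposed to serially diluted inhibitor (top final 5 μM, from DMSO stock) under 5% CO2/5% O2/90% N2 at 37°C for 48 h. [3H]hypoxanthine was then added for 24 h and harvested counts were background-subtracted against DMSO-only controls. ED50 came from linear regression, as the mean of duplicates.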

Plasmodium falciparum [28] = assay: Antiplasmodial activity against chloroquine-resistant Plasmodium falciparum K1 by [3H]hypoxanthine uptake; format: functional; settings: read-out: ED50 (the source's name); in short: as §6
[29] = AUC in Sprague-Dawley rat at 2 mg/kg, iv; format: ADME, organism-based; set-up: dose 2 mg/kg, route intravenous; settings: plasma
In short: (§7)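 Three female Sprague-Dawley rats per group (10–12 weeks), jugular-vein catheterized; 2 mg/kg in 3% EtOH-7% Tween 80-90% normal saline given through the catheter. Plasma drawn from the catheter at set times, acetonitrile extraction with internal standard, LC/MS quantification.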

[30] = Elimination half life in Sprague-Dawley rat at 2 mg/kg, iv; format: ADME, organism-based; set-up: dose 2 mg/kg, route intravenous; settings: in vivo, read-out: beta t1/2; in short: as §7
[31] = Oral bioavailability in Sprague-Dawley rat; format: ADME, organism-based; settings: in vivo
In short: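 Female Sprague-Dawley rats, 10-12 weeks, three per group. Oral gavage at 50 mg/kg and jugular-catheter i.v. dose at 2 mg/kg, both in 3% EtOH-7% Tween 80-90% saline. Plasma taken over time, acetonitrile extraction with internal standard, LC/MS. Bioavailability computed as oral AUC/i.v. AUC.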

[32] = Drug metabolism in bile duct cannulated Sprague-Dawley rat assessed as radioactive drug recovery in carcass at 35 mg/kg, po after 18 hrs; format: ADME, organism-based; set-up: dose 35 mg/kg, route oral; settings: in vivo; in short: as §1
Rattus norvegicus [33] = assay: Plasma concentration in bile duct cannulated Sprague-Dawley rat at 35 mg/kg, po after 4 hrs; format: ADME, organism-based; set-up: dose 35 mg/kg, route oral; settings: in vivo; in short: as §2
Rattus norvegicus [34] = assay: Plasma concentration in bile duct cannulated Sprague-Dawley rat at 35 mg/kg, po after 6 hrs; format: ADME, organism-based; set-up: dose 35 mg/kg, route oral; settings: in vivo; in short: as §2

SMILES	Drug uptake [1]	Drug uptake [2]	Drug uptake [3]	Drug uptake [4]	Drug uptake (Rattus norvegicus [5])	Activity (Rattus norvegicus [6])	Cp (Rattus norvegicus [7])	Cp (Rattus norvegicus [8])	Cp (Rattus norvegicus [9])	Cp (Rattus norvegicus [10])	Drug uptake (Blood [11])	Drug uptake (Blood [12])	Drug uptake (Blood [13])	Drug uptake (Blood [14])	Drug uptake (Blood [15])	Drug uptake (Blood [16])	Drug uptake (Blood [17])	Cp (Rattus norvegicus [18])	also measured
Cn1cncc1CN1CC(N(CCn2cccc2)S(=O)(=O)c2ccccn2)Cc2cc([14C]#N)ccc21 (configuration not stated)	27.1%	1.6%	33.7%	40.3%	104%	Non-toxic	1.38 ug base equiv/g	1.36 ug base equiv/g	0.723 ug base equiv/g	0.237 ug base equiv/g	0.566 ug base equiv/g	0.493 ug base equiv/g	0.344 ug base equiv/g	0.221 ug base equiv/g	0.073 ug base equiv/g	0.063 ug base equiv/g	0.243 ug base equiv/g	0.351 ug base equiv/g	
Cn1cncc1CN1CC(N(CC2CCN(C(=O)OC(C)(C)C)CC2)S(=O)(=O)c2ccccn2)Cc2cc(C#N)ccc21 (configuration not stated)																			Papp A→B [19]: 15.5 ×10⁻⁶ cm/s; AUC [20]: 11.8 µM·h; half-life [21]: 54 min; half-life [22]: 10 min; AUC [23]: 30.1 µM·h; Cmax [24]: 6.3 µM; half-life [25]: 151 min; IC50 [26]: 1.5 nM; EC50 (Plasmodium falciparum [27]): 155 nM; EC50 (Plasmodium falciparum [28]): 180 nM; AUC [29]: 0.967 µM·h; half-life [30]: 55 min; bioavailability [31]: 124%
Cn1cncc1CN1CC(N(CC2CCN(C(=O)OC(C)(C)C)CC2)S(=O)(=O)c2ccccn2)Cc2cc([14C]#N)ccc21 (configuration not stated)	26.2%	4.3%	26.7%	18.2%	92.2%	Non-toxic	1.5 ug base equiv/g	2.01 ug base equiv/g	2.14 ug base equiv/g	2.2 ug base equiv/g	0.442 ug base equiv/g	0.909 ug base equiv/g	1.03 ug base equiv/g	0.821 ug base equiv/g	0.729 ug base equiv/g	0.623 ug base equiv/g	0.344 ug base equiv/g	0.34 ug base equiv/g	Drug uptake [32]: 9.7%; Cp (Rattus norvegicus [33]): 1.92 ug base equiv/g; Cp (Rattus norvegicus [34]): 1.23 ug base equiv/g
